Scp-1 inhibitor – blocks human Scp-1 phosphatase activity; Q9GZU7; Recombinant Scp1, phosphopeptide, malachite green phosphate absorbance; inhibition, % at 20 µM; 340,000 tested, 0.88% active; AID 493091;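 active means inhibition above about 50% at 20 µM, limit read from the data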;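 further: plate controls were DMSO wells with enzyme for no effect and wells lacking enzyme for full effect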
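System: SCP-1 catalytic domain; Reagent: Phospho 17-mer peptide substrate; Doses: one concentration, 20 µM, with 1.0% DMSO; Incubation: 45 min room-temperature reaction, 5 min colour, 30 min stabiliser; Signal: Phosphate-binding colour reagent, absorbance read at 630 nm.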
STEP inh – STEP (human) phosphatase inhibition; recombinant STEP, OMFP fluorogenic substrate, fluorescence; inhibition, % at 20 µM; 360,000 tested, 0.25% active; P54829;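 active means inhibition at 20 µM, scaled per plate between control wells, above about 37%, limit read from the data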;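 further: 0% = DMSO with enzyme and substrate and 100% = substrate only without enzyme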
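Assay system: isolated STEP enzyme. Buffer or medium: pH 6.0 Bis-Tris with DTT and Tween 20. Also added: fluorogenic phosphatase substrate OMFP at 25 µM final. Dosing: 20 µM, 1% DMSO. Timing: 20 min reaction, room temperature, in the dark. Measured by: fluorescence intensity, excitation 480 nm, emission 540 nm. Evaluation: normalized % inhibition.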
LMPTP block – LMPTP (human) inhibition; P24666; recombinant LMPTP-A, OMFP fluorogenic substrate, fluorescence intensity; inhibition, % at 20 µM; 360,000 tested, 0.22% active; AID 651560;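 active means compounds that cut the enzyme signal by at least half of the control window in the single-dose screen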;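 further: plate controls were DMSO wells with enzyme plus substrate for no effect and substrate without enzyme for full effect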
Target sequence (P24666 whole entry, looked up): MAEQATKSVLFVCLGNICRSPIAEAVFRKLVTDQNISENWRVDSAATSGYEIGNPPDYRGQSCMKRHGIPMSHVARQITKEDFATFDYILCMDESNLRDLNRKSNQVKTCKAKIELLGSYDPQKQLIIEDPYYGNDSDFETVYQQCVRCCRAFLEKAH
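Material: LMPTP-A; amount: 0.625 nM enzyme; doses: single 20 µM dose; times: reaction 50 min, room temperature, dark; technique: fluorescence intensity of OMFP turnover product; benchmarks: no-enzyme and uninhibited controls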
PP5 inh – inhibitors of human protein phosphatase 5 (PP5) | P53041 | purified PP5c, OMFP substrate fluorescence | inhibition, % at 6.7 µM | 320,000 tested, 0.18% active;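 active means inhibition above the campaign's mean inhibition across all tested compounds plus 3 SD, cut at about 9.5% in these data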;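 further: 0% = DMSO only and 100% = 100 µM cantharidin control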
Target sequence (P53041 whole entry, looked up): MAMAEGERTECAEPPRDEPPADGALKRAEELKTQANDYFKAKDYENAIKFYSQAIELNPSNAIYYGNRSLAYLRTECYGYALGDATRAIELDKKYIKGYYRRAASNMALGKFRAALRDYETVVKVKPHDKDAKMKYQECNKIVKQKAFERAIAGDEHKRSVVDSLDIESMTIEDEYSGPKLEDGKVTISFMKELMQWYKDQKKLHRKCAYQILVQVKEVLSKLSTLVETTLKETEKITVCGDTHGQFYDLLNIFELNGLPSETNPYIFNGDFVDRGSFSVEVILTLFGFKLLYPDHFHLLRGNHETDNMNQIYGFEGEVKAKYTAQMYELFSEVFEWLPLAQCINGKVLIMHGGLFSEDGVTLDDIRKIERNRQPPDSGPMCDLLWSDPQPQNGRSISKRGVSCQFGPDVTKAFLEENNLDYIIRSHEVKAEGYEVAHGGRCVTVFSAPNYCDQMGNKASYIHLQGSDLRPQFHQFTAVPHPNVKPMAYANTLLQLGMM
PP1 counter – blocks human PP1-alpha phosphatase, a PP5 counter-screen | purified PP1alpha, OMFP fluorescence | P62136 | AID 2235 | 320,000 tested, 0.9% active | inhibition, % at 6.7 µM;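 active means inhibition above the mean inhibition of all tested compounds plus 3 SD, computed separately for each screening campaign, cut at about 15% in these data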
PP1 confirm – confirmation of human PP1 phosphatase inhibitors | shares compounds with PP1 counter | purified PP1alpha, OMFP substrate fluorescence | inhibition, % at 6.7 µM | 1,900 tested, 52% active | AID 2358;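 active means mean PP1 inhibition above a set limit taken from the earlier primary screen, cut at about 15% in these data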
PP5 counter – counter-screen for PP1 inhibitors: human PP5 phosphatase inhibition; shares compounds with PP1 counter; purified PP5c, OMFP fluorescence; inhibition, % at 6.7 µM; 1,900 tested, 4% active;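 active means mean PP5 inhibition over triplicate wells above about 9.5% taken from the earlier PP1 screen, limit read from the data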
* marks the source's active call; other numbers are inactive results; . = not tested or not shown. In the library only some 1.9% were active in any assay of this set; here they are far more common.

SMILES	Scp-1 inhibitor	STEP inh	LMPTP block	PP5 inh	PP1 counter	PP1 confirm	PP5 counter
CCN(CC)c1ccc(NC(=O)CSc2nc3nc(C)cc(C)c3c(=O)[nH]2)cc1	-3	1	-2	1	0	.	.
COCCOC(=O)C1=C(C)NC(=O)NC1c1cn(-c2ccccc2)nc1-c1cccs1 (stereo not drawn)	-6	-1	0	6	0	.	.
COc1cccc(/C=N/Nc2ccc([N+](=O)[O-])cn2)c1O	-15	0	-1	3	34*	24*	-1
COc1cc(C)cc2c1OC(c1ccccc1)CC2=O (stereo not drawn)	-12	-1	0	.	.	.	.
Cc1cc(C(=O)OCC(=O)N(C)c2c(N)n(Cc3ccccc3)c(=O)[nH]c2=O)c(C)n1-c1ccccc1	6	0	1	0	21*	0	-1
COc1ccccc1NC(=O)c1c(Nc2ccccc2F)sc(C(=O)Nc2cccc(Cl)c2)c1N	-8	14	4	0	22*	2	2
COc1ccc(C(=O)n2nc(-c3ccco3)nc2SC)cc1OC	-3	0	-1	-1	1	.	.
CC(C)c1ccc2c(c1)C(N1CCNCC1)Cc1ccc(F)cc1S2 (stereo not drawn)	3	.	.	3	19*	-1	-1
COc1ccccc1/C=C1/SC(=S)N(CCC(=O)Nc2cccnc2)C1=O	-2	7	5	5	0	.	.
O=C(CCS(=O)(=O)c1ccccc1)Nc1nc(-c2ccccn2)cs1	2	0	0	4	27*	37*	1
COC/C=C/C1=CC2=CC(=O)C(C)(OC(=O)c3cnc4ccccc4n3)C(=O)C2=CN1Cc1ccc(OC)cc1 (stereo not drawn)	-2	6	15	3	18*	2	11*
Cc1ccc(/C=N/N2CCN(Cc3ccc(C)cc3)CC2)cc1	-4	1	0	1	-6	.	.
Oc1c(C(c2ccccn2)N2CCC(Cc3ccccc3)CC2)cc(Cl)c2cccnc12 (stereo not drawn)	-7	.	.	5	73*	20*	2
Cn1c(CC(=O)Nc2ccc(Cl)c(Cl)c2)nnc1SCC(=O)N1CCN(c2ccccc2)CC1	-2	-2	3	4	0	.	.
COc1ccc(NC(=O)C2=NN(c3ccccc3)C(=O)CC2)cn1	-6	-1	-1	1	-3	.	.
CCn1c(CNC(=O)COc2ccc(C(C)C)cc2)nnc1SCC(=O)Nc1ccc(F)cc1	-5	-1	0	2	3	.	.
CCc1cc2c(=O)c(-c3nc(C)cs3)coc2cc1O	-4	0	1	0	20*	12	-4
O=C(COc1ccccc1)n1nc(-c2ccc(Cl)cc2)nc1NCc1ccco1	-5	-2	1	3	0	.	.
COc1ccc(C2=CC3=CC(=O)C(C)(O)C(=O)C3=CO2)cc1 (stereo not drawn)	.	.	.	-3	18*	13	0
CCCN(CCC)S(=O)(=O)c1ccc(C(=O)Nc2nnc(CSC)o2)cc1	-9	2	0	-2	24*	22*	-2
O=C(CCCN1C(=O)/C(=C\c2cccs2)SC1=S)Nc1ccccc1O	.	-1	0	.	.	.	.
O=C(CSc1nc2ccccc2c2nc3ccccc3n12)NCc1ccco1	25	2	6	1	31*	20*	0
FC(F)(F)c1ccc(CN2C[C@@H]3C(c4ccccc4)C4(c5cccnc5)CC3(C4)[C@H]2c2ccccc2)cc1 (stereo partly drawn)	4	6	11	0	1	.	.
COC(=O)CCC(=O)OC1(C)C(=O)C2=CN(Cc3ccccc3)C(c3ccc(OC)cc3)=CC2=C(Br)C1=O (stereo not drawn)	2	1	18	10*	21*	9	28*
CCCCNc1c(-c2ccc(OC)c(SC3CCCCC3)c2)nc2cnccn12	15	2	8	5	26*	17*	4
SMILES	Scp-1 inhibitor	STEP inh	LMPTP block	PP5 inh	PP1 counter	PP1 confirm	PP5 counter
CCCOc1ccc(C(C)=O)cc1CSc1nc(O)cc(=O)[nH]1	10	-1	-1	-1	19*	3	-1
COc1cccc(NC(=O)Nc2ccc(CC(=O)O)cc2)c1	3	2	2	2	-1	.	.
COc1ccc(C(=O)N/C(=C\c2ccco2)C(=O)NCCN2CCOCC2)cc1	9	-1	-1	2	3	.	.
O=C(CSc1nnc(-c2ccccc2O)o1)Oc1ccc(OCc2ccccc2)cc1	-2	2	1	2	24*	30*	-5
CC1=NNC(=O)/C1=C\c1cn(-c2ccccc2)nc1-c1cccs1	-3	-2	0	3	19*	10	0
O=C1CNC(=S)N1c1nc2ccccc2s1	-7	-2	-1	-2	25*	-1	-4
COc1ccc(NC(=O)COC(=O)c2ccc(S(=O)(=O)N3CC(C)CC(C)C3)cc2)cc1OC (stereo not drawn)	.	0	2	.	.	.	.
CC[C@]1(C(=O)OC)[C@H]2C(=O)N(Cc3ccccc3)C(=O)[C@H]2[C@H]2CN=C(SCc3ccc(C)cc3)N21	7	0	-1	.	.	.	.
CCCCN(CCCC)S(=O)(=O)c1ccc(C(=O)Nc2nnc(CSC)o2)cc1	-5	3	-2	0	27*	29*	7
Cc1ccc(OC(=O)CCC(=O)Oc2ccc(C)cc2C)c(C)c1	-10	2	1	.	.	.	.
COC(=O)c1c(N2C(=O)[C@H]3[C@@H](C2=O)[C@]2(C(=O)Nc4ccccc42)N2CCC[C@@H]32)sc(C)c1C	.	.	.	0	2	.	.
COC(=O)CCC(=O)OC1(C)C(=O)C2=CN(c3ccccc3)C(c3ccc(OC)cc3)=CC2=C(Br)C1=O (stereo not drawn)	4	3	4	2	22*	12	25*
Cc1ccc(C)c(N2CCN(C(=O)c3ccc4nc(-c5ccco5)c(-c5ccco5)nc4c3)CC2)c1	0	1	3	1	19*	11	0
CCOC(=O)c1c(NC(=O)COC)sc2c1CCCC2	-4	-1	-1	4	-1	.	.
Cc1occc1-c1nnc(SCC(=O)Nc2nccs2)n1Cc1ccco1	6	-3	1	-1	30*	-6	-4
CC(=O)NC(c1cc(Cl)c2cccnc2c1O)C(C)C (stereo not drawn)	-12	0	-3	2	1	.	.
